CHOP inhibitor = blocks CHOP induction under ER stress | hit rate 3.8% among 220,000 | inhibition, % at 10 µM | CHO-K1 CHOP-promoter luciferase, tunicamycin-induced, 15-18 h;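 active means compounds that reduced the stress-induced luciferase reporter signal by more than about 70% of percent inhibition, limit read from the data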
Hep lipid drop = hepatic lipid droplet formation modulation; AML12 mouse hepatocytes, oleate lipid droplets, BODIPY imaging; inhibition, % at 6.5 µM; hit rate 0.4% among 240,000;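 active means lipid droplet intensity inhibited by at least 50%, with more than 500 cells counted; inconclusive means wells with under 300 cells, treated as cytotoxic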
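Test system: AML12 mouse liver cells; schedule: overnight exposure; technique: high-content imaging of BODIPY-stained droplets and DAPI nuclei; read-out: % inhibition of corrected integrated BODIPY droplet signal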
XBP1 UPR activ = activators of adaptive arm of unfolded protein response (XBP1). activation, % at 20 µM. hit rate 0.33% among 330,000. AID 463104. CHO-XBP1 luciferase reporter, IRE1-XBP1 UPR activation, luminescence; percent of tunicamycin response, DMSO as zero;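 active means versus positive control, 20 µM dose yields 30% or more activation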
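Material: CHO-XBP1 cells stably carrying IRE1-XBP1-driven luciferase reporter / Amount: 1000 cells per well / Compound: 20 µM, 1% DMSO / Times: 6 h treatment, 37 °C / Detection: luciferase luminescence / Measure: % activation of reporter signal versus tunicamycin and DMSO controls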
UPR CHOP act = apoptotic UPR (CHOP) activation | CHO-CHOP luciferase reporter, luminescence; percent of tunicamycin response over DMSO baseline | activation, % at 10 µM | hit rate 0.34% among 330,000 | AID 449763;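 active means at 10 µM dose, activation of 40% or more, normalized to positive control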
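Material: CHO-CHOP cells, stable luciferase reporter of PERK-eIF2a-CHOP signalling; quantity: 500 reporter cells seeded per well; buffer or medium: F12 medium containing 10% fetal bovine serum; compound: one dose, 10 µM in 0.5% DMSO; incubation: 6 h compound treatment, 37 °C; measured by: Steady-Glo luciferase luminescence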
ANO1 activ = mouse TMEM16A channel activation, primary screen. Q8BHY3. HEK293 TMEM16A/YFP-H148Q/I152L, iodide quench fluorescence; active compounds read low. B-score at 10 µM. hit rate 0.3% among 340,000. AID 623877;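 active means fluorescence-ratio B-score plate-corrected deviation score at least 3 library SD below zero, with starting fluorescence score within 5 deviations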;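 further: channel opened by trigger with iodide after compound preincubation; score built on the fluorescence ratio of max minus min over baseline; more negative score means more quench and so TMEM16A activation or potentiation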
Target sequence (Q8BHY3 whole entry, looked up): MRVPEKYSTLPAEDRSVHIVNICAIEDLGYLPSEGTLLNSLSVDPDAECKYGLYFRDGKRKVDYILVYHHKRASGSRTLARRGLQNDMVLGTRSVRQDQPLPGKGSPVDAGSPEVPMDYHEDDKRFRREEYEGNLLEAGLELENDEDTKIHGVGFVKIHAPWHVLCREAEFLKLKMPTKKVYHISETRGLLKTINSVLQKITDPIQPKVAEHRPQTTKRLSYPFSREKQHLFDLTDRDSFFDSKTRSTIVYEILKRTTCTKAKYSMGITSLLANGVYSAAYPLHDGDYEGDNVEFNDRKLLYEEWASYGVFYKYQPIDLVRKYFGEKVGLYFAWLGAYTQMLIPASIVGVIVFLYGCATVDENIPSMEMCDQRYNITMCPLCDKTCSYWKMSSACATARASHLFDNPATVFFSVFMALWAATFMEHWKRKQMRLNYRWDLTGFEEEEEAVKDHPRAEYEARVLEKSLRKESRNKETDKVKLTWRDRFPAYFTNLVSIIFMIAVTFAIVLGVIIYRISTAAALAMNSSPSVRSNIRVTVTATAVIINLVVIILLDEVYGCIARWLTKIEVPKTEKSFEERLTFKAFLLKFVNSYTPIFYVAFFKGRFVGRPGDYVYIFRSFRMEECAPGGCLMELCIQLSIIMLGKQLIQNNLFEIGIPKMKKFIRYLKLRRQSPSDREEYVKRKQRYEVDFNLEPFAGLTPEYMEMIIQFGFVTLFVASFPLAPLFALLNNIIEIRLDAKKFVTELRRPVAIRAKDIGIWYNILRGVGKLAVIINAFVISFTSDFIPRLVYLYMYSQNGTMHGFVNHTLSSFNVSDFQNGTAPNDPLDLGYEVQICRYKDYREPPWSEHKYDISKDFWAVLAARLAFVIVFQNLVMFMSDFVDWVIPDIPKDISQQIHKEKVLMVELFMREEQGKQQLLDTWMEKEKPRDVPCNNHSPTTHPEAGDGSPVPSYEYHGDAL
TMEM16A inh = blocks the mouse calcium-activated chloride channel TMEM16A | Q8BHY3 | HEK293 TMEM16A/YFP iodide influx fluorescence, ionomycin | normalized B-score (activity score, 25-100; higher = stronger inhibition) at 10 µM | hit rate 1.2% among 310,000 | AID 588511;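 active means ratio plate-corrected score three or more library SD toward inhibition, starting fluorescence score within five deviations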;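 further: score derived from kinetic fluorescence span divided by baseline fluorescence per well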
CHOP UPR conf = apoptotic UPR (CHOP) activation, confirmed | hit rate 64% among 1,000 | CHO-CHOP cells, CHOP-luciferase reporter luminescence; percent of tunicamycin response, DMSO as zero | shares compounds with UPR CHOP act | activation, % at 10 µM; in the data active means activation above about 33%
Numbers stand for hits; - = inactive; ? = inconclusive; . = not tested or not shown. In the library only some 4.2% were active in any assay of this set; here they are far more common.

SMILES	CHOP inhibitor	Hep lipid drop	XBP1 UPR activ	UPR CHOP act	ANO1 activ	TMEM16A inh	CHOP UPR conf
S=C1NCN(C2CCCCC2)CN1Cc1ccccc1	-	-	-	-	-	-	.
CC(C)N(C(C)C)S(=O)(=O)c1ccc(N2CCc3ccccc3C2)nc1	.	-	-	64	-	-	-
O=C(NC1CCCC1)C(c1ccc(F)cc1)N(Cc1ccc(F)cc1)C(=O)CCl (stereo not given)	92	-	-	48	-	-	93
CN(C)Cc1c(O)ccc2c1O/C(=C\C=C\c1ccccc1)C2=O	-	-	-	97	-	-	-
COC(=O)c1cc(=O)n(Cc2ccc3c(c2)OCO3)c(=Nc2ccc(F)c(Cl)c2)s1	-	.	-	62	-	-	73
O=C(NCc1cccnc1)/C(=C/c1ccc(-c2ccc(Cl)cc2)o1)S(=O)(=O)c1ccccc1	104	.	-	136	-	-	91
C[C@@H]1CC=C[C@H]2[C@H]1C(=O)N(Cc1ccccc1)[C@H]2c1ccc(F)c(/C=C/c2ccccc2)c1	-	-	-	-	-	-	.
Cn1ccsc1=NC(=O)c1cc(S(=O)(=O)N2CCOCC2)ccc1F	.	.	-	-	-	-	.
COc1ccc(NC(=O)CCNS(=O)(=O)c2cccc3nsnc23)c(OC)c1	.	-	-	-	-	-	.
O=C(Nc1nnc(-c2ccccc2Cl)o1)c1ccco1	-	-	-	-	-	-	.
COc1ccc(-c2nc(-c3ccccc3)nc(Cl)c2C#N)cc1	-	.	72	81	-	-	33
COc1ccc(/C=N/Nc2cc(C)nc(-n3nc(C)cc3C)n2)c(OC)c1	-	-	-	142	-	-	88
CCn1c(O)c(C2=c3ccccc3=NC2=O)c2cc(Br)ccc21	-	-	-	111	.	-	83
CC(=O)C(Cc1ccccc1)NC(=O)COC(=O)CCN1C(=O)C2CC=CCC2C1=O (stereo not given)	.	.	-	-	-	-	.
O=[N+]([O-])c1cc(O)c2ncccc2c1	-	-	-	109	.	-	88
O=C(NNC(=O)c1ccc(-c2ccc([N+](=O)[O-])cc2)o1)c1ccncc1	.	.	-	-	-	.	.
Cc1nn(Cc2ccc([N+](=O)[O-])cc2)c(=O)n1N(C)c1ncc(C(F)(F)F)cc1Cl	-	-	-	-	-	-	.
CCCn1c(CC)nc([N+](=O)[O-])c1S(=O)(=O)c1ccccc1	-	.	-	104	-	-	71
COc1ccccc1-c1nnc(Nc2nc3c(OC)cccc3s2)o1	.	?	-	71	-	-	110
NS(=O)(=O)OCc1ccc(C(F)(F)F)cc1	.	-	-	-	-	-	.
O=c1c2[nH]c3ccc(F)cc3c2ncn1CCC1=CCCCC1	-	-	-	-	-	-	.
CCOC(=O)c1nnn(-c2nc(OC)nc(N3CCCCC3)n2)c1-c1ccccc1	-	.	.	.	.	.	.
CCc1cc(C(=O)c2ccc(C)cc2)c(NC(=O)CCl)s1	-	-	-	108	-	-	114
Cc1cc(C(=O)c2ccc(Cl)cc2)c(NC(=O)CCl)s1	-	-	-	50	-	-	46
Cc1ccc(-c2ccc(/C=C/C(=O)c3ccccc3)o2)cc1	-	-	-	193	-	-	-
SMILES	CHOP inhibitor	Hep lipid drop	XBP1 UPR activ	UPR CHOP act	ANO1 activ	TMEM16A inh	CHOP UPR conf
CCOc1ccc(C(=O)NCc2ccc3c(c2)OCO3)cc1	.	-	-	-	-	-	.
CC(C)(C)NC(=O)CSc1nnc(NC(=O)c2ccccc2Cl)s1	-	-	-	-	-	-	.
O=C1CC(c2ccccc2)CC(O)=C1C=Nc1ccccc1Cl (stereo not given)	-	-	-	-	-	-	.
O=C(/C=C/c1ccc(O)c(O)c1)c1ccc(S(=O)(=O)N2CCCCCC2)cc1	-	-	-	90	-	-	-
Cc1ccc(C)c(S(=O)(=O)NCc2ccc(C(=O)NCc3ccccn3)cc2)c1	-	-	-	-	-	-	.
Cc1nc2ccc(NS(=O)(=O)c3cccc([N+](=O)[O-])c3)cc2s1	.	.	-	-	-	.	.
CCOC(=O)c1cnc2ccc(C(=O)OC)cc2c1Nc1ccc2c(c1)OCCO2	-	.	-	-	-	-	.
O=S(=O)(c1ccc(NC(=S)Nc2ccccc2)cc1)N1CCOCC1	-	-	-	-	-	-	.
C/C(=N\NC(=O)c1cccc2ccccc12)c1ccccn1	.	-	-	332	-	.	339
Oc1ccc(-c2nc(-c3ccc(O)c(O)c3)cs2)cc1	.	.	-	146	-	-	96
Cc1ccc(Nc2nc(-c3ccc(O)c(O)c3)cs2)nc1	-	-	-	216	.	.	164
COc1ccc(NC(=O)C2CCCN2S(=O)(=O)c2ccc(Cl)cc2)cc1 (stereo not given)	.	-	-	-	-	-	.
CCOC(=O)c1cnc(-n2nc(C)cc2C)nc1Nc1ccc(OC)cc1	-	-	-	-	-	-	.
CCOc1ccc(Nc2cc(C)nc(-n3nc(C)cc3C)n2)cc1	.	.	87	105	-	-	-
COc1ccc(C(C(=O)NC2CCCCC2)N(C(=O)CCl)c2ccc(C)cc2)cc1 (stereo not given)	-	-	-	62	-	-	-
CC(C)c1ccc(NC(=O)/C(C#N)=C/c2ccncc2)cc1	.	-	-	59	-	-	97
O=c1cc(-c2ccccc2Cl)oc2cc(O)cc(O)c12	-	-	-	-	-	-	.
Cc1ccc(C(=O)Sc2cccccc2=O)cc1	.	?	-	112	-	-	-
CCN=c1scc(C)n1/N=C/c1ccc(O)c(O)c1O	-	.	-	79	-	-	-
O=C(NCc1cccnc1)/C(=C\c1ccc(-c2ccc(Br)cc2)o1)S(=O)(=O)c1ccccc1	106	-	-	83	-	-	52
Cc1cc(-n2c(C)cc(C(=O)CCl)c2C)no1	-	-	-	171	-	-	263
COc1ccccc1OCC(=O)N1CCN(S(=O)(=O)c2ccc(Cl)cc2)CC1	.	.	-	-	-	.	.
Cc1cccc(C)c1NC(=O)C1CCCN1C(=O)NCc1ccccc1 (stereo not given)	.	-	-	-	-	-	.
COc1ccc(Br)cc1C(=O)Nc1cccc(-c2nnc(-c3ccco3)o2)c1	.	.	-	-	-	-	.
C/C(=N\NC(=O)c1cc(-c2cccs2)nc2ccccc12)c1ccccn1	-	-	-	248	-	-	198
C=CCn1c(O)c(N=NC(=S)Nc2ccccc2C)c2cc(S(=O)(=O)N3CCOCC3)ccc21	-	-	-	45	-	-	-
COc1cccc(/C=N/Nc2nc(Nc3ccccc3)nc(-n3nc(C)cc3C)n2)c1O	87	-	-	93	-	-	95
